Source: ChEMBL document CHEMBL1649161, “Pharmacokinetics of EDP-420 after ascending single oral doses in healthy adult volunteers” (Antimicrob Agents Chemother, 2009)

Key:
Homo sapiens [1] = experiment: Toxicity in healthy human assessed as changes in direct and total bilirubin level at 100 to 1200 mg, po administered as single dose; assay type: organism-based; conditions: in vivo
Procedure, shortened: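 Randomized, double-blind, placebo-controlled single ascending dose study with eight subjects per group (6 drug, 2 placebo of microcrystalline cellulose). Subjects were fasted before dosing. Safety labs were done at 120 h, with a full chemistry panel also at 72 and 96 h for the top dose. Final evaluation on day 8–10, with adverse events recorded.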

Homo sapiens [2] = experiment: Toxicity in healthy human assessed as changes in ECG parameters signs at 100 to 1200 mg, po administered as single dose; assay type: organism-based; conditions: in vivo
[3] = Elimination rate constant in healthy human plasma at 800 mg, po administered as single dose measured after 120 hrs; assay type: ADME, organism-based
[4] = AUC (0 to last) in healthy human plasma at 400 mg, po administered as single dose measured after 120 hrs; assay type: ADME, organism-based; set-up: dose 400 mg, route oral, time 0 - last
Procedure, shortened: (§1)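 Healthy adults (6 per dose group) received a single oral suspension after an 8-h fast, with food withheld 4 h. EDTA blood was drawn predose to 120 h. Plasma was protein-precipitated with ACN and assayed by LC-MS/MS (clarithromycin internal standard; range 1–1,000 ng/ml). AUC0-last was computed by linear-up/log-down trapezoid; AUC0-∞ added Clast/λz. Values are noncompartmental means.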

[5] = Cmax in healthy human plasma at 800 mg, po administered as single dose measured after 120 hrs; assay type: ADME, organism-based; set-up: dose 800 mg, route oral
Procedure, shortened: (§2)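 Healthy adults (n = 6 per dose) took a single oral suspension fasted (8 h before, 4 h after). Plasma was sampled from 0.25 to 120 h postdose and quantified by validated LC-MS/MS after acetonitrile precipitation (LLOQ 1 ng/ml). Cmax was read directly from observed concentration–time data; the group mean was reported.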

[6] = Apparent volume of distribution in healthy human plasma at 800 mg, po administered as single dose measured after 120 hrs; assay type: ADME, organism-based
[7] = Apparent volume of distribution in healthy human plasma at 400 mg, po administered as single dose measured after 120 hrs; assay type: ADME, organism-based
[8] = AUC (0 to infinity) in healthy human plasma at 800 mg, po administered as single dose measured after 120 hrs; assay type: ADME, organism-based; set-up: dose 800 mg, route oral, time infinity; procedure, shortened: as §1
[9] = Tmax in healthy human plasma at 100 mg, po administered as single dose measured after 120 hrs; assay type: ADME, organism-based
Procedure, shortened: (§3)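 Fasted healthy adults (n = 6 per group) took one oral suspension dose. Plasma was sampled from predose through 0.25–120 h postdose and measured by validated LC-MS/MS (lower limit 1 ng/ml). Tmax was read directly from observed concentration–time data using actual sampling times and reported as median with range.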

[10] = Renal clearance in healthy human at 200 mg, po administered as single dose measured after 48 hrs; assay type: ADME, organism-based, Kidney; conditions: in vivo, read-out: CL_renal (converted)
Procedure, shortened: (§4)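 Healthy adults (6 active per dose) got a single oral suspension dose after an 8-h fast, with food withheld 4 h. Urine over 0–48 h in intervals and serial EDTA plasma were assayed by validated LC-MS/MS, with plasma calibration from 1 to 1,000 ng/ml. CLR = Ae0-48 (urine volume × concentration summed) divided by plasma AUC0-48.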

[11] = AUC (0 to last) in healthy human plasma at 200 mg, po administered as single dose measured after 120 hrs; assay type: ADME, organism-based; set-up: dose 200 mg, time 0 - last, route oral; procedure, shortened: as §1
[12] = Renal clearance in healthy human assessed as cumulative fraction excreted unchanged in urine at 800 mg, po administered as single dose measured after 48 hrs; assay type: ADME, organism-based; conditions: read-out: Fraction Recovered in urine
Procedure, shortened: (§5)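 Urine collected predose and over 0–2, 2–4, 4–6, 6–8, 8–12, 12–24 and 24–48 h after a single oral suspension dose, given after an 8-h fast with no food for 4 h after. Volumes measured, stored at −20°C, EDP-420 quantified by LC-MS/MS. fe0-48 = Ae0-48/dose × 100%, where Ae0-48 is the sum of volume × concentration over the intervals. Six active subjects per dose.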

Homo sapiens [13] = experiment: Renal clearance in healthy human assessed as cumulative amount excreted in urine at 400 mg, po administered as single dose measured after 48 hrs; assay type: ADME, organism-based; conditions: in vivo
Procedure, shortened: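 Healthy adults (6 per dose) received a single fasted oral suspension dose. Urine was collected predose and over 0–2, 2–4, 4–6, 6–8, 8–12, 12–24 and 24–48 h intervals, volumes were recorded, and aliquots were stored at −20°C. Samples were assayed by LC-MS/MS. Ae0-48 is the summed volume × concentration over all intervals; the mean was reported.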

[14] = Cmax in healthy human plasma at 200 mg, po administered as single dose measured after 120 hrs; assay type: ADME, organism-based; set-up: dose 200 mg, route oral; procedure, shortened: as §2
[15] = Apparent volume of distribution in healthy human plasma at 200 mg, po administered as single dose measured after 120 hrs; assay type: ADME, organism-based
[16] = Cmax in healthy human plasma at 400 mg, po administered as single dose measured after 120 hrs; assay type: ADME, organism-based; set-up: dose 400 mg, route oral; procedure, shortened: as §2
[17] = Tmax in healthy human plasma at 200 mg, po administered as single dose measured after 120 hrs; assay type: ADME, organism-based; procedure, shortened: as §3
[18] = Apparent oral clearance in healthy human plasma at 200 mg, po administered as single dose measured after 120 hrs; assay type: ADME, organism-based
Procedure, shortened: (§6)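 Single oral suspension dose in fasted healthy adults (6 per group). Plasma was collected to 120 h and measured by LC-MS/MS (1–1,000 ng/ml). Apparent oral clearance was dose divided by AUC0-∞ (noncompartmental, linear-up/log-down trapezoid extrapolated with Clast/λz); the mean was reported.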

[19] = Half life in healthy human plasma at 200 mg, po administered as single dose measured after 120 hrs; assay type: ADME, organism-based
[20] = Apparent oral clearance in healthy human plasma at 100 mg, po administered as single dose measured after 120 hrs; assay type: ADME, organism-based; procedure, shortened: as §6
[21] = Tmax in healthy human plasma at 1200 mg, po administered as single dose measured after 120 hrs; assay type: ADME, organism-based; procedure, shortened: as §3
[22] = Half life in healthy human plasma at 800 mg, po administered as single dose measured after 120 hrs; assay type: ADME, organism-based
[23] = Renal clearance in healthy human at 400 mg, po administered as single dose measured after 48 hrs; assay type: ADME, organism-based, Kidney; conditions: in vivo, read-out: CL_renal (converted); procedure, shortened: as §4
[24] = Cmax in healthy human plasma at 1200 mg, po administered as single dose measured after 120 hrs; assay type: ADME, organism-based; set-up: dose 1200 mg, route oral; procedure, shortened: as §2
[25] = AUC (0 to infinity) in healthy human plasma at 200 mg, po administered as single dose measured after 120 hrs; assay type: ADME, organism-based; set-up: dose 200 mg, route oral, time infinity; procedure, shortened: as §1
[26] = Apparent volume of distribution in healthy human plasma at 100 mg, po administered as single dose measured after 120 hrs; assay type: ADME, organism-based
[27] = Renal clearance in healthy human assessed as cumulative fraction excreted unchanged in urine at 200 mg, po administered as single dose measured after 48 hrs; assay type: ADME, organism-based; conditions: read-out: Fraction Recovered in urine
Procedure, shortened: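 After a single oral fasted suspension dose in healthy adults (6 per group), urine was collected in intervals to 48 h and measured by LC-MS/MS. fe0-48 = Ae0-48 (summed interval volume × concentration) / dose × 100%; the mean was reported.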

[28] = Renal clearance in healthy human assessed as cumulative fraction excreted unchanged in urine at 400 mg, po administered as single dose measured after 48 hrs; assay type: ADME, organism-based; conditions: read-out: Fraction Recovered in urine; procedure, shortened: as §5
[29] = Half life in healthy human plasma at 100 mg, po administered as single dose measured after 120 hrs; assay type: ADME, organism-based
[30] = AUC (0 to last) in healthy human plasma at 100 mg, po administered as single dose measured after 120 hrs; assay type: ADME, organism-based; set-up: dose 100 mg, route oral, time 0 - last; procedure, shortened: as §1
[31] = Renal clearance in healthy human at 1200 mg, po administered as single dose measured after 48 hrs; assay type: ADME, organism-based, Kidney; conditions: in vivo, read-out: CL_renal (converted); procedure, shortened: as §4

With `CC[C@H]1OC(=O)[C@H](C)C(=O)[C@H](C)[C@@H](O[C@@H]2O[C@H](C)C[C@H](N(C)C)[C@H]2O)[C@@]2(C)C[C@@H](C)/C(=N\C(C)=O)[C@H](C)[C@@H](OC/C(=N\OCc3ccc(-n4cccn4)nc3)CO2)[C@]1(C)O` [MODITHROMYCIN] the Activity (Homo sapiens [1]) was “Non-toxic”, the Activity (Homo sapiens [2]) was “Non-toxic” and the k el at 120 h [3] was 1.09e-05 s⁻¹. For the same compound, the AUC(0-t) at 120 h [4] was 14300 ng·h/mL, the Cmax [5] was 1070 ng/mL and the Vd/F [6] was 601 L. For the same compound, the Vd/F [7] was 635 L, the AUC(0-inf) [8] was 33900 ng·h/mL and the Tmax [9] was 1.75 h. For the same compound, the CL renal at 48 h [10] was 60.3 mL/min, the AUC(0-t) at 120 h [11] was 7650 ng·h/mL and the dose excreted at 48 h [12] was 11.4%. The “Amount Recovered in urine” value (Homo sapiens [13]) was 41.9 mg, the Cmax [14] was 360 ng/mL and the Vd/F [15] was 589 L. For the same compound, the Cmax [16] was 542 ng/mL, the Tmax [17] was 2.5 h and the CL/F [18] was 432 mL/min. For the same compound, the half-life [19] was 948 min, the CL/F [20] was 485 mL/min and the Tmax [21] was 5 h. For the same compound, the half-life [22] was 1060 min, the CL renal at 48 h [23] was 58 mL/min and the Cmax [24] was 1080 ng/mL. It also gave an AUC(0-inf) [25] of 7710 ng·h/mL, a Vd/F [26] of 656 L and a dose excreted at 48 h [27] of 12.3%. The dose excreted at 48 h [28] was 10.5%, the half-life [29] was 936 min and the AUC(0-t) at 120 h [30] was 3400 ng·h/mL. The CL renal at 48 h [31] was 41.3 mL/min.
